# Screening data (PubChem BioAssay)
# An excerpt weighted towards active compounds, which were near 4.9% of everything screened.
# STAT1 act: activators of IFN-gamma induced STAT1 signaling; activation (% of control), % at 5.5 µM; AID 932; 200,000 compounds, 2.6% hits; NIH 3T3 STAT1-luciferase reporter, luminescence; 100% = IFN-gamma alone, no compound;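 active means activation above the screen-wide mean activation plus 3 SD, cut at about 130% in these data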;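 further: raw ratio to IFN-gamma control signal so 100% means no change and 0% no light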
# STAT3 activator: STAT3 signaling activation; U3A cells, IL-6 STAT3-luciferase reporter, luminescence; 100% = signal with IL-6 EC80 alone; activation (% of control), % at 5.6 µM; 190,000 compounds, 0.91% hits;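 active means activation above the screen-wide mean of compound activation plus 3 SD, cut at about 130% in these data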;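 further: 0% = background luminescence of wells with medium and substrate only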
#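 Detection: reporter luminescence signal / Assay system: STAT1-lacking human U3A cells, STAT3 luciferase reporter / Incubation: compound pre-incubation 1 h before IL-6, then 6 h stimulation at 37 °C / Control set: IL-6-only high control / Read-out: % activation relative to IL-6 control / Probe or stimulus: Interleukin-6, 33 ng/mL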
# STAT1 inh: STAT1 signaling inhibition; NIH 3T3 STAT1-luciferase reporter, IFN-gamma, luminescence; inhibition, % at 5.5 µM; 200,000 compounds, 0.35% hits; AID 920;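 active means inhibition above a set limit, the mean inhibition across all tested compounds plus 3 SD, cut at about 34% in these data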;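 further: 0% = IFN-gamma with DMSO and 100% = IFN-gamma with 300 µM nifuroxazide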
# STAT3 blocker: inhibitors of IL-6 induced STAT3 signaling; U3A cells, IL-6 STAT3-luciferase reporter, luminescence; host cell line lacks STAT1; inhibition, % at 5.5 µM; 190,000 compounds, 0.89% hits;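 active means inhibition above the mean inhibition across all screened compounds plus 3 SD, cut at about 44% in these data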;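 further: 0% = DMSO only wells and 100% = 100 µM nifuroxazide control wells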
# APP 5'UTR act: APP 5'UTR luciferase reporter activation. SH-SY5Y APP 5'UTR luciferase reporter, luminescence; zero percent = DMSO vehicle wells. activation, % at 2 µM. 190,000 compounds, 1% hits. AID 1276;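 active means activation above a set limit, based on mean plus 3 SD of controls, cut at about 140% in these data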
# NF-kB expr up: NF-kB expression increase, human neuronal cells | fold change at 12.5 µM | 190,000 compounds, 1.6% hits | NF-kB reporter expression; stronger effect = higher value; in the data active means fold change above about 3.3
# Active calls of the source: *; x = no result given.
SMILES,STAT1 act,STAT3 activator,STAT1 inh,STAT3 blocker,APP 5'UTR act,NF-kB expr up
COc1cc(NS(=O)(=O)c2ccc(N/C=C\C(=O)c3ccc(F)cc3)cc2)nc(OC)n1,118.2,99.2,-20.4,-1.6,-22.2,1.18
Cc1cc(C)n(-c2ccc(C(=O)NC3=NCCS3)cc2)n1,123.5,93.9,-25.7,11.0,35.5,1.98
O=C(NCCc1ccccc1)c1cccs1,141.5*,94.1,-45.1,7.0,76.6,3.19
COc1ccc(CNC(=O)c2c(C)oc3c2C(=O)c2ccccc2C3=O)cc1,111.2,102.0,-12.3,-2.5,-9.5,0.34
CC(C)CCn1cnc2c(cnn2-c2ccc(F)cc2)c1=O,130.1*,99.3,-33.2,1.6,17.8,1.84
COc1ccc(OC)c(NC(=O)Cn2c(CCC(=O)O)ccc2-c2ccccc2)c1,104.8,133.6*,-5.3,-36.8,-10.5,0.86
COc1cc(CNc2ccc(N3CCCC3)cc2)ccc1OCc1ccccc1,121.4,134.0*,-23.6,-31.4,83.7,1.14
Cc1cc(C(=O)Cn2nnc3ccccc3c2=O)c(C)n1-c1ccccc1F,129.4*,85.5,-32.2,22.0,197.4*,1.66
O=[N+]([O-])c1cccc(-c2ccc(C(=S)N3CCOCC3)o2)c1,142.6*,111.5,-44.6,-10.9,161.6*,4.78*
CN(c1ncc(C(F)(F)F)cc1Cl)n1cc(C(N)=O)c2ccccc2c1=O,93.5,93.6,7.0,12.0,21.0,1.28
N/C(=N\OC(=O)c1ccccc1)c1ccccn1,33.4,40.8,71.0*,71.8*,150.3*,0.99
Cc1ccc(-n2nnc(-c3cc4ccccc4n3C)n2)cc1,108.0,x,-7.0,x,122.1,1.18
COc1ccc(NC(=O)COC(=O)CCCc2c[nH]c3ccccc23)cc1OC,95.6,125.0,4.9,-27.4,5.2,1.1
COc1ccc(N2CCN(C(=O)c3ccc4nc(N5CCCCC5)sc4c3)CC2)cc1,107.3,113.9,-6.9,-16.9,1.4,1.61
Fc1ccc(N/N=C/C=C/c2ccccc2)c(F)c1,137.0*,98.6,-41.3,2.5,53.9,2.28
Cn1ncc2c1ncn1nc(CCc3ccccc3)nc21,142.5*,102.6,-46.5,4.3,29.3,3.8*
N/C(=N\OC(=O)Cc1ccccc1)c1cccnc1,104.2,91.8,-4.7,15.8,5.1,1.64
Nc1c2c(nc3sc4c(c13)CCCCC4)CCCCC2,145.3*,105.6,-50.7,-3.9,185.1*,3.99*
O=C(Nc1ccccc1)N1CC=C(c2ccc(F)cc2)CC1,142.4*,88.4,-49.6,17.4,94.2,1.49
CC(C)c1ccc2[nH]c3nc(SCC(=O)N4CCOCC4)nnc3c2c1,131.4*,102.2,-36.9,3.9,14.7,1.03
O=C(CCCCn1c(=O)c2ccccc2n(Cc2ccccc2F)c1=O)NC1CCN(Cc2ccccc2)CC1,97.2,103.6,2.0,-3.1,9.0,0.97
CC(=O)N(C)c1ccc(NC(=S)Nc2ccccc2)cc1,94.5,105.6,5.1,3.4,17.2,0.94
COc1cccc(COc2ncnc3sccc23)c1,97.5,104.9,2.5,0.3,-2.6,1.11
Nc1ccc2oc(-c3cccc4ccccc34)nc2c1,112.4,88.0,-13.4,17.6,-48.7,0.59
c1ccc(-c2cnnc(N3CCCCC3)n2)cc1,142.0*,107.9,-46.2,-1.6,112.8,1.13
SMILES,STAT1 act,STAT3 activator,STAT1 inh,STAT3 blocker,APP 5'UTR act,NF-kB expr up
Cn1cccc1C(=O)NC(=O)COC(=O)c1cc(S(=O)(=O)N2CCCCC2)ccc1Cl,95.9,108.0,2.9,-7.8,14.6,1.05
O=C(NCC1CCCN(Cc2ccc3nonc3c2)C1)c1ccc(F)cc1 (configuration not stated),101.3,110.3,-2.8,-6.6,-14.2,0.92
Cc1nn(C)c(C)c1S(=O)(=O)NC1CCCC1,107.0,105.3,-7.7,-2.6,9.9,1.07
O=C(N/N=C/c1ccccc1C(F)(F)F)c1ccc(O)cc1,130.4*,114.7,-33.0,-13.6,45.0,1.68
O=C1ON=C(c2ccccc2)/C1=C/c1ccc(OS(=O)(=O)c2ccccc2)cc1,110.8,110.8,-12.1,-12.1,14.7,1.14
CC(=O)N1CCCc2cc(S(=O)(=O)NCCC3=CCCCC3)ccc21,92.8,92.7,6.2,12.9,7.9,0.84
